Active and inactive are the calls of the source. No cut-off for these calls is given here.
Key:
HeLa [1] = experiment: Antiproliferative activity against human HeLa cells at 30 uM after 48 hrs incubation by Alamar Blue assay; format: functional, cell-based
Outline: (§1)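 HeLa cells plated at 3 x 10^3 cells/well, treated 48 h at a single concentration (20 or 30 µM as per line); viability by Alamar Blue added for 3 h at 37 °C, 5% CO2, fluorescence at 530 nm ex/590 nm em; percent inhibition of proliferation.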

HeLa [2] = experiment: Antiproliferative activity against human HeLa cells at 20 uM after 48 hrs incubation by Alamar Blue assay; format: functional, cell-based; outline: as §1
HeLa [3] = experiment: Antiproliferative activity against human HeLa cells after 48 hrs incubation by Alamar Blue assay; format: functional, cell-based
Outline: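 HeLa cells seeded at 3 x 10^3 cells/well, exposed to compounds for 48 h; Alamar Blue then added and incubated 3 h at 37 °C, 5% CO2; fluorescence read at 530 nm excitation/590 nm emission. IC50 taken from sigmoid dose-response curve.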

[4] = target: T1, Dual specificity protein phosphatase 3 (Homo sapiens, UniProt P51452); experiment: Inhibition of Vaccinia H1-related phosphatase (unknown origin) by fluorescence emission assay
Outline: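 Purified VHR (22 ng) preincubated with or without compound 30 min at 37 °C in 50 mM succinate, 1 mM EDTA, 150 mM NaCl, 1 mM DTT, pH 6.0, 0.001% NP-40; reaction begun with 10 µM O-methylfluorescein phosphate, 10 min at 37 °C; product fluorescence at 485 nm ex/530 nm em; IC50 from sigmoid dose-response curve.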
Target sequence in this assay (P51452 whole entry): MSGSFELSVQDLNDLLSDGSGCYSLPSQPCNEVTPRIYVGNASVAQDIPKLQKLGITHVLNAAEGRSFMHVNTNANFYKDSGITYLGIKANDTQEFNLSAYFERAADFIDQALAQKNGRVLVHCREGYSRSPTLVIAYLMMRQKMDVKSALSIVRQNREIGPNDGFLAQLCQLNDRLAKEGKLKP

[5] = target: T1, Dual specificity protein phosphatase 3; details: 100 uM
Target sequence in this assay (P51452 whole entry, looked up): as the sequence (P51452 whole entry) above

[6] = target: T1, Dual specificity protein phosphatase 3; experiment: Inhibition of Vaccinia H1-related phosphatase (unknown origin) by fluorescence emission assay in presence of 0.001% NP-40
Target sequence in this assay (P51452 whole entry): as above

Compound: Cc1cccc(CN/C(CCCCc2cccc(OCc3ccccc3Cl)c2)=C2\C(=O)OC(CO)C2=O)c1 (stereo unspecified)
- inhibition (HeLa [1]): Active
- inhibition (HeLa [2]): Active

Compound: Cc1cccc(CN/C(CCCCc2ccccc2OCc2ccc(Cl)cc2)=C2\C(=O)OC(CO)C2=O)c1 (stereo unspecified)
- inhibition (HeLa [1]): Active
- inhibition (HeLa [2]): Active

Compound: Cc1cccc(CN/C(CCCCc2cccc(OCc3ccc(Cl)cc3)c2)=C2\C(=O)OC(CO)C2=O)c1 (stereo unspecified)
- inhibition (HeLa [1]): Active
- inhibition (HeLa [2]): Active

Compound: Cc1cccc(CN/C(CCCCc2ccc(OCc3ccccc3Cl)cc2)=C2\C(=O)OC(CO)C2=O)c1 (stereo unspecified)
- IC50 (HeLa [3]): 10.6 µM

Compound: Cc1cccc(CN/C(CCCCc2ccccc2OCc2ccc([N+](=O)[O-])cc2)=C2\C(=O)OC(CO)C2=O)c1 (stereo unspecified)
- inhibition (HeLa [1]): Active
- inhibition (HeLa [2]): Active

Compound: Cc1cccc(CN/C(CCCCc2ccc(OCc3ccc(Cl)cc3)cc2)=C2\C(=O)OC(CO)C2=O)c1 (stereo unspecified)
- inhibition (HeLa [1]): Active

Compound: Cc1cccc(CN/C(CCCCc2ccc(OCc3cccc(Cl)c3)cc2)=C2\C(=O)OC(CO)C2=O)c1 (stereo unspecified)
- IC50 (HeLa [3]): 7.8 µM

Compound: Cc1cccc(CN/C(CCCCc2ccccc2OCc2ccccc2)=C2\C(=O)OC(CO)C2=O)c1 (stereo unspecified)
- inhibition (HeLa [1]): Active
- inhibition (HeLa [2]): Active

Compound: Cc1cccc(CN/C(CCCCc2cccc(OCc3cccc(Cl)c3)c2)=C2\C(=O)OC(CO)C2=O)c1 (stereo unspecified)
- inhibition (HeLa [1]): Active
- inhibition (HeLa [2]): Active

Compound: Cc1cccc(CN/C(CCCCc2ccccc2OCc2ccc(C(F)(F)F)cc2)=C2\C(=O)OC(CO)C2=O)c1 (stereo unspecified)
- inhibition (HeLa [1]): Active
- inhibition (HeLa [2]): Active

Compound: Cc1cccc(CN/C(CCCCc2ccccc2OCc2cccc(Cl)c2)=C2\C(=O)OC(CO)C2=O)c1 (stereo unspecified)
- inhibition (HeLa [1]): Active
- inhibition (HeLa [2]): Active

Compound: Cc1cccc(CN/C(CCCCc2ccccc2OCc2ccccc2Cl)=C2\C(=O)OC(CO)C2=O)c1 (stereo unspecified)
- inhibition (HeLa [1]): Active
- inhibition (HeLa [2]): Active

Compound: CCCCCCCCCCCCCCC/C(NCc1cccc(C)c1)=C1/C(=O)OC(CO)C1=O (stereo unspecified)
- inhibition (HeLa [1]): Active
- inhibition (HeLa [2]): Active
- IC50 [4]: 1600 nM
- inhibition [5]: inactive
- IC50 [6]: > 100 µM
